Assay results published in ChEMBL document CHEMBL5120972, “Small-Molecule Inhibitors of the MLL1 CXXC Domain, an Epigenetic Reader of DNA Methylation” (ACS Med Chem Lett, 2022).

Molecular target: T1, Lysine-specific demethylase 2A (Homo sapiens, UniProt Q9Y2K7)
T1 sequence (Q9Y2K7 whole entry): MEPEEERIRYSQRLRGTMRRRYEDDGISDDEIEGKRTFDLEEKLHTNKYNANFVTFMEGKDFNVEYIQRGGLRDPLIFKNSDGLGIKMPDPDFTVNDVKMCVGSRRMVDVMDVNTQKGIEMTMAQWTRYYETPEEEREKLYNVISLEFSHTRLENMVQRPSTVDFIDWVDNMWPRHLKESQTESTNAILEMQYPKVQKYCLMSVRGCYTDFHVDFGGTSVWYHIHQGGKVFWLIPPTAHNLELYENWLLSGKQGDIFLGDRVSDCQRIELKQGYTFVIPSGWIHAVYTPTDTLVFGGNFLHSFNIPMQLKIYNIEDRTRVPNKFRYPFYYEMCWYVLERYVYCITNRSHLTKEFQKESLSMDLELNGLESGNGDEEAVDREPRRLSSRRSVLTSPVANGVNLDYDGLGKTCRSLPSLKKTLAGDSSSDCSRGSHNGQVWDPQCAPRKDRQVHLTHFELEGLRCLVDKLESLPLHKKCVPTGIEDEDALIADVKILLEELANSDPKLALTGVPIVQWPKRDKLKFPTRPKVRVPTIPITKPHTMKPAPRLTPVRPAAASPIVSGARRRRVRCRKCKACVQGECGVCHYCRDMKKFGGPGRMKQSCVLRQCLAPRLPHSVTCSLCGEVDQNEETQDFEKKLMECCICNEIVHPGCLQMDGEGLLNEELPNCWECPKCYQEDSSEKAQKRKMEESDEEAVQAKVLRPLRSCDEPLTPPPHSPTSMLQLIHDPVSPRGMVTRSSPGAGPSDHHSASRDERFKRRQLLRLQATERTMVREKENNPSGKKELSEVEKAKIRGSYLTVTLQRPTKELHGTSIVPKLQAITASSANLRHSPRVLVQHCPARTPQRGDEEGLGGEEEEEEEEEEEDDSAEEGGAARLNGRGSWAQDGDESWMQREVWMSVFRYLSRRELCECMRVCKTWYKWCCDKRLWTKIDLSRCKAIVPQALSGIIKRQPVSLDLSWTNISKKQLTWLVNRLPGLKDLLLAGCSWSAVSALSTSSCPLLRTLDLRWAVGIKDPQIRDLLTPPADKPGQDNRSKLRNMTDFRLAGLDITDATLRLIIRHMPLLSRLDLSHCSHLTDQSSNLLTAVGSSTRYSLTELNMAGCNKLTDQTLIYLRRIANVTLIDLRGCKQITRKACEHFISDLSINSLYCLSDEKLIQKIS
Assay: Inhibition of GST-tagged human KDM2A (562 to 618 residues) expressed in Escherichia coli BL21 cells incubated for 30 mins by fluorescence polarization assay
How it was run: (§1)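 Competition fluorescence polarization assay. CXXC domain protein is held at 2× its own KD. All domains are expressed and purified by the same method. Standard deviations come from three separate measurements.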

Question: With `C=CC(=O)N1CCC(c2ccc(OCC)cc2)(c2nnn[nH]2)CC1` as the compound, how does the IC50 read?
Answer: 36 µM

Question: Which IC50 does the source give for `C=CC(=O)N1CCC(C(=O)O)(c2ccc(OCC)cc2)CC1` here?
Answer: 4.2 µM

Question: With `C=CC(=O)N1CCC(c2ccc(OC)cc2)(c2nnn[nH]2)CC1` as the compound, how does the IC50 read?
Answer: 16.4 µM

Question: For `C=CC(=O)N1CCC(c2cccc(OCC)c2)(c2nnn[nH]2)CC1`, which IC50 is on record?
Answer: 7.4 µM

Question: With `C=CC(=O)N1CCC(C(=O)O)(c2ccccc2)CC1` as the compound, how does the IC50 read?
Answer: 3.9 µM

Question: With `C=CC(=O)N1CCC(C(=O)O)(c2ccc(OC)cc2)CC1` as the compound, how does the IC50 read?
Answer: 30 µM

Question: For `C=CC(=O)N1CCC(c2ccccc2)(c2nnn[nH]2)CC1`, which IC50 is on record?
Answer: 4.4 µM

Question: For `C=CC(=O)N1CCC(C(=O)O)(c2ccc(Cl)cc2)CC1`, which IC50 is on record?
Answer: 33 µM

Question: Which IC50 does the source give for `C=CC(=O)N1CCC(C(=O)NS(=O)(=O)c2ccccc2)(c2ccccc2)CC1` here?
Answer: 30 µM

System: not listed separately
Assay: Inhibition of GST-tagged human MLL1 Cys1188Ala mutant (1147 to 1203 residues) expressed in Escherichia coli BL21 cells incubated for 30 mins by fluorescence polarization assay

Question: For `C=CC(=O)N1CCC(c2ccc(OCC)cc2)(c2nnn[nH]2)CC1`, which IC50 is on record?
Answer: 104 µM

Question: With `C=CC(=O)N1CCC(C(=O)O)(c2ccc(OCC)cc2)CC1` as the compound, how does the IC50 read?
Answer: 15.4 µM

Question: For `C=CC(=O)N1CCC(c2ccc(OC)cc2)(c2nnn[nH]2)CC1`, which IC50 is on record?
Answer: 59 µM

Question: With `C=CC(=O)N1CCC(c2cccc(OCC)c2)(c2nnn[nH]2)CC1` as the compound, how does the IC50 read?
Answer: 43 µM

Question: With `C=CC(=O)N1CCC(C(=O)O)(c2ccccc2)CC1` as the compound, how does the IC50 read?
Answer: 3.6 µM

Question: Which IC50 does the source give for `C=CC(=O)N1CCC(C(=O)O)(c2ccc(OC)cc2)CC1` here?
Answer: 51 µM

Question: Which IC50 does the source give for `C=CC(=O)N1CCC(c2ccccc2)(c2nnn[nH]2)CC1` here?
Answer: 20 µM

Question: For `C=CC(=O)N1CCC(C(=O)O)(c2ccc(Cl)cc2)CC1`, which IC50 is on record?
Answer: 108 µM

Question: With `C=CC(=O)N1CCC(C(=O)NS(=O)(=O)c2ccccc2)(c2ccccc2)CC1` as the compound, how does the IC50 read?
Answer: 52 µM

Molecular target: T2, CXXC-type zinc finger protein 4 (Homo sapiens, UniProt Q9H2H0)
T2 sequence (Q9H2H0 whole entry): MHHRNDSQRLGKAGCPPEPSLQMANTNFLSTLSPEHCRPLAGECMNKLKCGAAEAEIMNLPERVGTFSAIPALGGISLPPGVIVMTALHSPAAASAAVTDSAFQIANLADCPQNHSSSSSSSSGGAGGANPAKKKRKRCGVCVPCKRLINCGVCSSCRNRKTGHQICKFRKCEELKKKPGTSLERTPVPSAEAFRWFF
Assay: Inhibition of GST-tagged human IDAX (130 to 181 residues) expressed in Escherichia coli BL21 cells incubated for 30 mins by fluorescence polarization assay
How it was run: as §1

Question: For `C=CC(=O)N1CCC(c2ccc(OCC)cc2)(c2nnn[nH]2)CC1`, which IC50 is on record?
Answer: 8.9 µM

Question: For `C=CC(=O)N1CCC(C(=O)O)(c2ccc(OCC)cc2)CC1`, which IC50 is on record?
Answer: 1.2 µM

Question: Which IC50 does the source give for `C=CC(=O)N1CCC(c2ccc(OC)cc2)(c2nnn[nH]2)CC1` here?
Answer: 8.3 µM

Question: Which IC50 does the source give for `C=CC(=O)N1CCC(c2cccc(OCC)c2)(c2nnn[nH]2)CC1` here?
Answer: 2.2 µM

Question: With `C=CC(=O)N1CCC(C(=O)O)(c2ccccc2)CC1` as the compound, how does the IC50 read?
Answer: 4 µM

Question: With `C=CC(=O)N1CCC(C(=O)O)(c2ccc(OC)cc2)CC1` as the compound, how does the IC50 read?
Answer: 35 µM

Question: With `C=CC(=O)N1CCC(c2ccccc2)(c2nnn[nH]2)CC1` as the compound, how does the IC50 read?
Answer: 2.4 µM

Question: With `C=CC(=O)N1CCC(C(=O)O)(c2ccc(Cl)cc2)CC1` as the compound, how does the IC50 read?
Answer: 33 µM

Question: For `C=CC(=O)N1CCC(C(=O)NS(=O)(=O)c2ccccc2)(c2ccccc2)CC1`, which IC50 is on record?
Answer: 23 µM

Molecular target: T3, F-box/LRR-repeat protein 19 (Homo sapiens, UniProt Q6PCT2)
T3 sequence (Q6PCT2 whole entry): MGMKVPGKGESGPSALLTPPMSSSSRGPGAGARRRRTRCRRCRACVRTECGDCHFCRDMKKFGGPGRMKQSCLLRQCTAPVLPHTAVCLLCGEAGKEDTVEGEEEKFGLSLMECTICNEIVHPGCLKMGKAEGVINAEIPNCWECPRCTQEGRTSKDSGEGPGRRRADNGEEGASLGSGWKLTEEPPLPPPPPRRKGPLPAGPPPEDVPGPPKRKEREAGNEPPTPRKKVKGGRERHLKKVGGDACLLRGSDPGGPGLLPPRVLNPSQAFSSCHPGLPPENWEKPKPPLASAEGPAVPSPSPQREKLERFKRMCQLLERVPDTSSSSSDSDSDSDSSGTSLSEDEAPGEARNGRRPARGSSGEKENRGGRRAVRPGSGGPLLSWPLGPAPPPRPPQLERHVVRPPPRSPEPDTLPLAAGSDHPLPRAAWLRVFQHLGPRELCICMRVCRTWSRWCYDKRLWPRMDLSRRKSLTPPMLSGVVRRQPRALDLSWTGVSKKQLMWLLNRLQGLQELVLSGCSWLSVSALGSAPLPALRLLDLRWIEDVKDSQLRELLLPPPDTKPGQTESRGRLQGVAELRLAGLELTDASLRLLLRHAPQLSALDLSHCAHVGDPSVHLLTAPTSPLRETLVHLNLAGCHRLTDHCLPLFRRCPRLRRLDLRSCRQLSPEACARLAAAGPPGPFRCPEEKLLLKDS
Assay: Inhibition of GST-tagged human FBXL19 (31 to 86 residues) expressed in Escherichia coli BL21 cells incubated for 30 mins by fluorescence polarization assay
How it was run: as §1

Question: With `C=CC(=O)N1CCC(c2ccc(OCC)cc2)(c2nnn[nH]2)CC1` as the compound, how does the IC50 read?
Answer: 10.9 µM

Question: For `C=CC(=O)N1CCC(C(=O)O)(c2ccc(OCC)cc2)CC1`, which IC50 is on record?
Answer: 2.4 µM

Question: With `C=CC(=O)N1CCC(c2ccc(OC)cc2)(c2nnn[nH]2)CC1` as the compound, how does the IC50 read?
Answer: 8.9 µM

Question: For `C=CC(=O)N1CCC(c2cccc(OCC)c2)(c2nnn[nH]2)CC1`, which IC50 is on record?
Answer: 2.6 µM

Question: Which IC50 does the source give for `C=CC(=O)N1CCC(C(=O)O)(c2ccccc2)CC1` here?
Answer: 1.8 µM

Question: Which IC50 does the source give for `C=CC(=O)N1CCC(C(=O)O)(c2ccc(OC)cc2)CC1` here?
Answer: 17 µM

Question: With `C=CC(=O)N1CCC(c2ccccc2)(c2nnn[nH]2)CC1` as the compound, how does the IC50 read?
Answer: 3.1 µM

Question: For `C=CC(=O)N1CCC(C(=O)O)(c2ccc(Cl)cc2)CC1`, which IC50 is on record?
Answer: 31 µM

Question: With `C=CC(=O)N1CCC(C(=O)NS(=O)(=O)c2ccccc2)(c2ccccc2)CC1` as the compound, how does the IC50 read?
Answer: 21.7 µM

Molecular target: Methylcytosine dioxygenase TET1 (Homo sapiens, UniProt Q8NFU7)
Sequence (Q8NFU7 whole entry, the tested form may be a part): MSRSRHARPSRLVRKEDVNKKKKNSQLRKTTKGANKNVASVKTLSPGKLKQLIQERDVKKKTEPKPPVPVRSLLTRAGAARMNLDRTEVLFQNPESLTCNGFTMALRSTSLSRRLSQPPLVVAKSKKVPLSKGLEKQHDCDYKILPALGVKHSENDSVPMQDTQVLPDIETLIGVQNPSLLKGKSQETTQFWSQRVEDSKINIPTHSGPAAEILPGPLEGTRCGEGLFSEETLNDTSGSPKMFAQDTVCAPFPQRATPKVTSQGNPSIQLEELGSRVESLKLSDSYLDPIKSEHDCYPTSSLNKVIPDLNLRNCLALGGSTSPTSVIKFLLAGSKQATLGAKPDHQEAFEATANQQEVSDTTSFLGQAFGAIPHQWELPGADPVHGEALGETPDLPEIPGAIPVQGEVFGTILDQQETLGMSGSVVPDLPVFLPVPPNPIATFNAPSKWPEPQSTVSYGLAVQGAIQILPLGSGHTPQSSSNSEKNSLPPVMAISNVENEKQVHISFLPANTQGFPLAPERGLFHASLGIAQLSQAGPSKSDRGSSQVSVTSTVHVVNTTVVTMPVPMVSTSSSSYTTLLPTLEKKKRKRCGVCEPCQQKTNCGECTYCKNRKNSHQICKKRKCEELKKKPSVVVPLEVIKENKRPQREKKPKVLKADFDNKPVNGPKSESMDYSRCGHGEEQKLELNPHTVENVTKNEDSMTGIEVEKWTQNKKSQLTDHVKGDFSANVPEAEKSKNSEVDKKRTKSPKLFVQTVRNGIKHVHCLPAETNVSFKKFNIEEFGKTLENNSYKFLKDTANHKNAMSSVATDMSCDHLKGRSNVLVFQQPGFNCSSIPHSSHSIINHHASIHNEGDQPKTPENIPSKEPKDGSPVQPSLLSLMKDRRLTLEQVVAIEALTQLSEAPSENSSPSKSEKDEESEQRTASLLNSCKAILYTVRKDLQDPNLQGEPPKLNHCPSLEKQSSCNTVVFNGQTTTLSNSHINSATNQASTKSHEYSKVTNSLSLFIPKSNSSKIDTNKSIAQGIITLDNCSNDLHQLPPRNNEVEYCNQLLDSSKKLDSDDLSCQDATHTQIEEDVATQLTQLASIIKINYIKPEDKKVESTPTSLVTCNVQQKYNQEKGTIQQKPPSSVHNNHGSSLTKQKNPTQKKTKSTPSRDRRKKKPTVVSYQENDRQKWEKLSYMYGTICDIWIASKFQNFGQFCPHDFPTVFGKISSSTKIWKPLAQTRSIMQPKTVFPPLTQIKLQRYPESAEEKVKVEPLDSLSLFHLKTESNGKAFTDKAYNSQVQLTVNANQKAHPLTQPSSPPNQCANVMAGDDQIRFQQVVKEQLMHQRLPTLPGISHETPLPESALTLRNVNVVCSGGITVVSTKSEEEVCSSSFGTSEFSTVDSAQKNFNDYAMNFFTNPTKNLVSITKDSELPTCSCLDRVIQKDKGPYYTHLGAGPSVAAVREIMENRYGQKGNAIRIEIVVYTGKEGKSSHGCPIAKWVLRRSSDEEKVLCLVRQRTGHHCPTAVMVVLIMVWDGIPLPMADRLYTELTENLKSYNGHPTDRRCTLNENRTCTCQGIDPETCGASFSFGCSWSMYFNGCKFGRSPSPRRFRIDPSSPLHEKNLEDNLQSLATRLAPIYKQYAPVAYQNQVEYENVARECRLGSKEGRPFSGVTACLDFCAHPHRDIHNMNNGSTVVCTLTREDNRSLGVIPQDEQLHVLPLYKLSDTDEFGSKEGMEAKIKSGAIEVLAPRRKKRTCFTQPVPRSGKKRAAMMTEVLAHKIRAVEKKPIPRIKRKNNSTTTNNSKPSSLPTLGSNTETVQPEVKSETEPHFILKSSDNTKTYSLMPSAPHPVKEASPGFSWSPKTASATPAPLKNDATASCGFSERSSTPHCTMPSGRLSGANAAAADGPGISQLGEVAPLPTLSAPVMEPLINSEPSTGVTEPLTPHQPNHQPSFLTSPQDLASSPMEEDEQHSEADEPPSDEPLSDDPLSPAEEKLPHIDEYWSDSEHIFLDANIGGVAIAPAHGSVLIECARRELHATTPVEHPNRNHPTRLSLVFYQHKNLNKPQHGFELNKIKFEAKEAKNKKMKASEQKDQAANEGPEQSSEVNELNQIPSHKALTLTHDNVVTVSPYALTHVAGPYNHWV
Assay: Inhibition of GST-tagged human TET1 (583 to 633 residues) expressed in Escherichia coli BL21 cells incubated for 30 mins by fluorescence polarization assay
How it was run: as §1

Question: For `C=CC(=O)N1CCC(c2ccc(OCC)cc2)(c2nnn[nH]2)CC1`, which IC50 is on record?
Answer: 24 µM

Question: For `C=CC(=O)N1CCC(C(=O)O)(c2ccc(OCC)cc2)CC1`, which IC50 is on record?
Answer: 6.3 µM

Question: With `C=CC(=O)N1CCC(c2ccc(OC)cc2)(c2nnn[nH]2)CC1` as the compound, how does the IC50 read?
Answer: 31 µM

Question: With `C=CC(=O)N1CCC(c2cccc(OCC)c2)(c2nnn[nH]2)CC1` as the compound, how does the IC50 read?
Answer: 10.7 µM

Question: Which IC50 does the source give for `C=CC(=O)N1CCC(C(=O)O)(c2ccccc2)CC1` here?
Answer: 11.3 µM

Question: For `C=CC(=O)N1CCC(C(=O)O)(c2ccc(OC)cc2)CC1`, which IC50 is on record?
Answer: 81 µM

Question: With `C=CC(=O)N1CCC(c2ccccc2)(c2nnn[nH]2)CC1` as the compound, how does the IC50 read?
Answer: 11 µM

Question: Which IC50 does the source give for `C=CC(=O)N1CCC(C(=O)O)(c2ccc(Cl)cc2)CC1` here?
Answer: 166 µM

Question: Which IC50 does the source give for `C=CC(=O)N1CCC(C(=O)NS(=O)(=O)c2ccccc2)(c2ccccc2)CC1` here?
Answer: 107 µM

Molecular target: Methylcytosine dioxygenase TET3 (Homo sapiens, UniProt O43151)
Sequence (O43151 whole entry): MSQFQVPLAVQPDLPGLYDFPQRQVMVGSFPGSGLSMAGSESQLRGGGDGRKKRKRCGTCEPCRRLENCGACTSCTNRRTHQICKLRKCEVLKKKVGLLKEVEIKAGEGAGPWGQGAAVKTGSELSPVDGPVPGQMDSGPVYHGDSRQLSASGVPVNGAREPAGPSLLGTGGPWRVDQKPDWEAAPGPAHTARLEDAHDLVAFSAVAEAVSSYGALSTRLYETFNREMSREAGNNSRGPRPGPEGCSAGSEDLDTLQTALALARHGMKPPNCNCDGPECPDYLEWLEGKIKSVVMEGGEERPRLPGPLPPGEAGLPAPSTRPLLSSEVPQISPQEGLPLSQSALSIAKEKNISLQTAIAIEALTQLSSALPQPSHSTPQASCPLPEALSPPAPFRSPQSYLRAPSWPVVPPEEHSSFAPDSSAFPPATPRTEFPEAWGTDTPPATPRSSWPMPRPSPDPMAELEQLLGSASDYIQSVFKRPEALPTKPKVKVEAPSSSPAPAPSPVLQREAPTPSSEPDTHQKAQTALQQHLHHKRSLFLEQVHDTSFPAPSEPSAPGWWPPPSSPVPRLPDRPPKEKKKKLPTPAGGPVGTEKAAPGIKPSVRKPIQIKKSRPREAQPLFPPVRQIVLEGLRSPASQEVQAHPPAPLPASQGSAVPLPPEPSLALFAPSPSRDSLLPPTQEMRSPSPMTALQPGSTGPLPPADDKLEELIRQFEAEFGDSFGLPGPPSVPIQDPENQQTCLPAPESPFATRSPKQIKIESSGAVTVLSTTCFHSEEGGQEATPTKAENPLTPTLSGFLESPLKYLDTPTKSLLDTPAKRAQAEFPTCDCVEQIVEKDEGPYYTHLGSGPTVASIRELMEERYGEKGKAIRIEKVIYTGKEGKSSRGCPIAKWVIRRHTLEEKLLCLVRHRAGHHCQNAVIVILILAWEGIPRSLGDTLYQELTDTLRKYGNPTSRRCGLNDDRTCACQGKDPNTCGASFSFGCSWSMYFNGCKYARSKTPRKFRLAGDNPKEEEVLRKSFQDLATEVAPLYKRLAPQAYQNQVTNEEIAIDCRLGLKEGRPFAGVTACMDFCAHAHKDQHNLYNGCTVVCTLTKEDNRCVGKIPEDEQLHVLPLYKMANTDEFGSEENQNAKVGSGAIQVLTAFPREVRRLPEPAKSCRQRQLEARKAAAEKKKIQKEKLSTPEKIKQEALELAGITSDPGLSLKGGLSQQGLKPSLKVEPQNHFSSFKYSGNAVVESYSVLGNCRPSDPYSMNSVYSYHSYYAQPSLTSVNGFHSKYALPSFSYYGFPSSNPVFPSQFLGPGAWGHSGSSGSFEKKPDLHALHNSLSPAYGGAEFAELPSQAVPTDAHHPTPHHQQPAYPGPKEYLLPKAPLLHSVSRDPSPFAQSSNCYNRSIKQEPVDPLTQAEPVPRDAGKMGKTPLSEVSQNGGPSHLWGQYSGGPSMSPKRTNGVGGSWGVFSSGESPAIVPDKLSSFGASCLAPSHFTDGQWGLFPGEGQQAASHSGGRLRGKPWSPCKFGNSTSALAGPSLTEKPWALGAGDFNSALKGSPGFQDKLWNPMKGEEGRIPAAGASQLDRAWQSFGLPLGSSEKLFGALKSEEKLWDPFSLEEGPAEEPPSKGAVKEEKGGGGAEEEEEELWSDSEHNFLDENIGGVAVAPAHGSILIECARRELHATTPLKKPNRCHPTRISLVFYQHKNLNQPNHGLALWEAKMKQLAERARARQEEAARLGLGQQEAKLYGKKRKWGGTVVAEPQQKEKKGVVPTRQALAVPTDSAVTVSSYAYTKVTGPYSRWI
Assay: Inhibition of GST-tagged human TET3 ([…] residues) expressed in Escherichia coli BL21 cell incubated for 30 mins by fluorescence polarization assay
How it was run: as §1

Question: With `C=CC(=O)N1CCC(c2ccc(OCC)cc2)(c2nnn[nH]2)CC1` as the compound, how does the IC50 read?
Answer: 21 µM

Question: Which IC50 does the source give for `C=CC(=O)N1CCC(C(=O)O)(c2ccc(OCC)cc2)CC1` here?
Answer: 5.8 µM

Question: With `C=CC(=O)N1CCC(c2ccc(OC)cc2)(c2nnn[nH]2)CC1` as the compound, how does the IC50 read?
Answer: 15.5 µM

Question: For `C=CC(=O)N1CCC(c2cccc(OCC)c2)(c2nnn[nH]2)CC1`, which IC50 is on record?
Answer: 7 µM

Question: With `C=CC(=O)N1CCC(C(=O)O)(c2ccccc2)CC1` as the compound, how does the IC50 read?
Answer: 5.1 µM

Question: For `C=CC(=O)N1CCC(C(=O)O)(c2ccc(OC)cc2)CC1`, which IC50 is on record?
Answer: 30 µM

Question: With `C=CC(=O)N1CCC(c2ccccc2)(c2nnn[nH]2)CC1` as the compound, how does the IC50 read?
Answer: 5.5 µM

Question: With `C=CC(=O)N1CCC(C(=O)O)(c2ccc(Cl)cc2)CC1` as the compound, how does the IC50 read?
Answer: 48 µM

Question: Which IC50 does the source give for `C=CC(=O)N1CCC(C(=O)NS(=O)(=O)c2ccccc2)(c2ccccc2)CC1` here?
Answer: 33 µM
